In data set [1] the test system is PI3K isoforms. Briefly: PI3K inhibition assay. Particulars: any of the PI3K isoforms; IC50 greater than 100 μM taken as not active; data not shown. In kind it is biochemical.
For data set [2], the system named is HeLa cells. As to the kind of experiment: CellTox green cytotoxicity assay. In kind it is cell-based, human. Particulars: 24 h.
For data set [3], the system named is HeLa cells. As to the kind of experiment: Sulphorhodamine blue. In kind it is cell-based, human. Particulars: 25 μM Etoposide and/or 200nM LTUSI54, 4 h, 2 days recovery; vs control. Put shortly: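 Sulphorhodamine B assay on HeLa cells seeded at 2x10^3 cells/well and left to adhere overnight. Treated 4 h with 25 μM Etoposide, 200nM test compound or both, then PBS-washed. Recovery 48 h in medium containing 200nM test compound, or DMSO only for control and Etoposide-alone wells. Absorbance read at 538 nm. Mean ± SEM of four replicates; two-tailed t-test vs control.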

Data set [4] has as its target DNA-PK (Homo sapiens, UniProt P78527). Briefly: DNA-PK inhibition assay. In kind it is biochemical. The note with it: IC50 greater than 100 μM taken as not active; data not shown.
Data set [5] has as its system γ-H2AX. Briefly: Flow cytometry for γ-H2AX expression. In kind it is cell-based, human. The note with it: for cells stained positive for γ-H2AX: 25 μM Etoposide, 200nM LTUSI54.
Data set [6] concerns p53. Briefly: Human phospho-kinase array, p53. In kind it is cell-based. The note with it: HeLa cells, 4 h; 25 μM Etoposide, 200nM LTUSI54; vs control. Summed up:
(§1)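 HeLa cells in small flasks treated 4 h with medium, 25 μM Etoposide, 200nM test compound or combination, then lysed. Human phospho-kinase antibody membranes incubated overnight at 4 °C with lysate at 150 μg/ml protein. Detection antibody cocktail 2 h at room temperature, streptavidin-HRP 30 min, then chemiluminescence at increasing exposures. Fold change vs control; two runs with duplicate spots.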

The test system of data set [7] is p38α. As to the kind of experiment: Human phospho-kinase array, p38α. In kind it is cell-based. Particulars: HeLa cells, 4 h; 25 μM Etoposide, 200nM LTUSI54; vs control. Summed up:
as §1

Data set [8] relates to HeLa cells. As to the kind of experiment: Cell cycle analysis by flow cytometry. In kind it is cell-based, human. The note with it: 4 h treatment; for cells in G2/M phase / cells in S phase: vs control. Summed up:
(§2)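 HeLa cells (DMEM, 10 % FBS) treated 4 h with 25 μM Etoposide, 200nM test compound or both, with or without 2 days recovery in medium containing test compound. Harvested, fixed in 70 % ethanol at −20 °C overnight, then stained with 25 μg/ml propidium iodide plus 100 μg/ml RNase for 30 min at 37 °C in the dark. Doublets and debris gated out. Mean ± SEM, three independent experiments.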

The subject of data set [9] is HeLa cells. As to the kind of experiment: Sub G1 analysis. In kind it is cell-based, human. The note with it: 25 μM Etoposide and/or 200nM LTUSI54, 4 h, 2 days recovery. Summed up:
as §2

Setting [10] is: 4 h treatment followed by 2 days recovery.

As for “2-((3-methoxybut-3en-2-yl)amino)-8methyl-4H-benzo[1,3]oxazin-4one [LTUSI54]”, in [1], the “inhibitory effect on PI3K isoforms (IC50)” value was “no inhibitory effect”. For the same molecule, in [2] (200nM), the “cytotoxic effect (CellTox green)” value was “no cytotoxic effect”. For the same molecule, in data set [2] (100 μM, control 191 RFUs, p <0.0001), the CellTox fluorescence worked out at 299.3 RFUs. The “change in HeLa cell number (SRB)” value in data set [3] is “significant reduction in cell numbers”. In [4], the “inhibitory effect on DNA-PK (IC50)” value is listed as “no inhibitory effect”. Besides, the “cells stained positive for γ-H2AX” value in data set [5] (setting [10]) is on record as 2.7%; in data set [5] (after 4 h treatment), 7.3%. In [6], the “fold increase in activation of p53” value is 1.5 fold. Also, the “fold increase in activity (phosphorylation) of p38α” value in data set [7] worked out at 3.645 fold. The “cells in G2/M phase” value in data set [8] (2 days recovery) was “reduction of cells in G2/M phase”; in data set [8] it was “significant reduction of cells in G2/M phase”. For the same molecule, the “cells in S phase” value in data set [8] was “significant increase in cells in S phase”.
`COc1cc([C@@H]2c3cc4c(cc3[C@@H](O[C@@H]3O[C@@H]5CO[C@@H](C)O[C@H]5[C@H](O)[C@H]3O)[C@H]3COC(=O)[C@H]23)OCO4)cc(OC)c1O` [Etoposide, reference compound]: the “apoptotic cells (sub G1 phase)” value in data set [9] was “significant increase in apoptotic cells”. Moreover, the “change in HeLa cell number (SRB)” value in [3] is given as “significant reduction in cell number”. The “cells stained positive for γ-H2AX” value was 15% in [5] (setting [10]) and “about 80%” in [5] (after 4 h treatment). Besides, the “fold decrease in γ-H2AX positive cells” value in data set [5] (2 days recovery vs 4 h treatment) was “more than 5 fold”. For the same molecule, the “fold increase in activation of p53” value in [6] is 3.5 fold. For the same molecule, the “fold increase in activity (phosphorylation) of p38α” value in data set [7] is listed as 2.64 fold. Also, the “cells in S phase” value in data set [8] (2 days recovery) is reported as “significant increase”; in [8], “increase in cells in S phase”. In addition, in [8] (2 days recovery, vs control and LTUSI54 alone (p < 0.0001)), the “cells in G1 phase” value is reported as “significant reduction in G1 cells”.
